From ChEMBL document CHEMBL4765483 (J Med Chem, 2021)

Tests used:
Conditions in all cases: Cell membrane
[1] = molecular target: Adenosine receptor A2a (Homo sapiens) (UniProt P29274); test: Displacement of [3H]ZM2421385 from adenosine A2A receptor expressed in human HeLa cell membranes at 1 uM incubated for 30 mins by scintillation counting method
[2] = molecular target: T1, Adenosine receptor A2b (Homo sapiens) (UniProt P29275); test: Displacement of [3H]DPCPX from human adenosine A2B receptor expressed in HEK293 cell membranes at 1 uM incubated for 30 mins by scintillation counting method
T1 sequence (whole entry): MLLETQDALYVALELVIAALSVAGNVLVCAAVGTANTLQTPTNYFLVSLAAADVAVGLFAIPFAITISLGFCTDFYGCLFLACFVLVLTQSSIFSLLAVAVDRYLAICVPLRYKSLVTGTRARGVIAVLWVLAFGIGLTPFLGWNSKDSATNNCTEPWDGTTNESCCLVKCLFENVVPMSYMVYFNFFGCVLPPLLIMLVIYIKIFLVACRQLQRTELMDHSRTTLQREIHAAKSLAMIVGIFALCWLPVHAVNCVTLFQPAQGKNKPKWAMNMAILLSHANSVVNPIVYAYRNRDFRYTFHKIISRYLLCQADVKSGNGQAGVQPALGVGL

[3] = molecular target: T2, Adenosine receptor A1 (Homo sapiens) (UniProt P30542); test: Displacement of [3H]DPCPX from human adenosine A1 receptor expressed in CHO cell membranes at 1 uM incubated for 60 mins by scintillation counting method
T2 sequence (whole entry): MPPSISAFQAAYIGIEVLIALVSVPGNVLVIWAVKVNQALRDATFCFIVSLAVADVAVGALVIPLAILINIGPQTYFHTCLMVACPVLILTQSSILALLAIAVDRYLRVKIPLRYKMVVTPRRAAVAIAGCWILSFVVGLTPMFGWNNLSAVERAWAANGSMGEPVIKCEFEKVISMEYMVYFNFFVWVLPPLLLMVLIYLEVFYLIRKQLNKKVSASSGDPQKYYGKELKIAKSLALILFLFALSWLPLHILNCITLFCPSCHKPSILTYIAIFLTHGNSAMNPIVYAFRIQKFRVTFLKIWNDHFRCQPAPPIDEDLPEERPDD

[4] = molecular target: T3, Adenosine receptor A3 (Homo sapiens) (UniProt P0DMS8); test: Displacement of [3H]NECA from adenosine A3 receptor expressed in human HeLa cell membranes at 1 uM incubated for 180 mins by scintillation counting method
T3 sequence (whole entry): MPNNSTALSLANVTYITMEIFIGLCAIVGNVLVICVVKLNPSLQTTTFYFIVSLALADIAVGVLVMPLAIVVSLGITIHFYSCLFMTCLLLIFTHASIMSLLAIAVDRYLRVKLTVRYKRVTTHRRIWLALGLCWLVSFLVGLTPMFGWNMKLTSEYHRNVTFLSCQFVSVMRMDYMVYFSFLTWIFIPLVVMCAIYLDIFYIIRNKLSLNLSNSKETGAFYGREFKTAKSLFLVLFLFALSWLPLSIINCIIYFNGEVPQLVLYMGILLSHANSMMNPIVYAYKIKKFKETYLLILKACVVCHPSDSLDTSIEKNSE
Method in brief: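 hA3AR in HeLa membranes (3 pmol/mg protein) with 10 nM [3H]NECA (KD 8.7 nM); nonspecific binding with 100 μM R-PIA; incubated 180 min at 25 °C, washed, filtered, radioactivity counted.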

Adenosine receptor A2a (Homo sapiens), sequence (P29274 whole entry): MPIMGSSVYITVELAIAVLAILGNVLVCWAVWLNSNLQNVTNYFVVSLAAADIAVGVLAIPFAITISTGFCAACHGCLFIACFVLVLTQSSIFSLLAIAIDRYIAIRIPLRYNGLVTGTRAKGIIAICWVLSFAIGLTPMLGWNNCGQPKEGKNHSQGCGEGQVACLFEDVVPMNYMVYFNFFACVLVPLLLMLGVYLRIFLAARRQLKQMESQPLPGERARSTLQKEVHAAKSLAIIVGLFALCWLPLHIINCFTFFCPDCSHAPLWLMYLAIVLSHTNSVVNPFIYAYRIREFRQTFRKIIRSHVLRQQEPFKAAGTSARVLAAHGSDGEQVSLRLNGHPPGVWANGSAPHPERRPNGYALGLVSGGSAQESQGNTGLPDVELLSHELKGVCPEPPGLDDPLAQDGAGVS

inhibition [1] [%]	inhibition [2] [%]	inhibition [3] [%]	inhibition [4] [%]	inhibition ([2]; filed as antagonist) [%]	Compound
2	2	11	3	–	CC(=O)C1=C(C)NC(=O)NC1c1cccs1 (racemic)
1	15	6	2	–	CC(=O)C1=C(C)NC(=O)NC1c1ccoc1 (racemic)
1	24	9	1	–	CC(=O)C1=C(C)NC(=O)NC1c1ccsc1 (racemic)
1	1	1	15	–	CC1=C(C(=O)C2CC2)C(c2cccs2)NC(=O)N1 (racemic)
1	10	1	16	–	CC1=C(C(=O)C2CC2)C(c2ccoc2)NC(=O)N1 (racemic)
4	1	2	1	–	CC1=C(C(=O)C2CC2)C(c2ccsc2)NC(=O)N1 (racemic)
1	–	19	18	43	CC1=C(C(=O)CC(C)C)C(c2cccs2)NC(=O)N1 (racemic)
1	2	3	4	–	CC1=C(C(=O)NC(C)C)C(c2ccco2)NC(=O)N1 (racemic)
1	3	1	3	–	CC1=C(C(=O)NC(C)C)C(c2ccoc2)NC(=O)N1 (racemic)
1	35	18	14	–	CC1=C(C(=O)OC(C)(C)C)C(c2ccsc2)NC(=O)N1C (racemic)
2	1	8	4	–	CC1=C(C(=O)OCC(C)C)C(c2ccsc2)NC(=O)N1C (racemic)
1	3	2	1	–	CC1=C(C(N)=O)C(c2cccs2)NC(=O)N1 (racemic)
3	6	1	2	–	CC1=C(C(N)=O)C(c2ccoc2)NC(=O)N1 (racemic)
23	9	2	2	–	CCCC(=O)C1=C(C)NC(=O)NC1c1cccs1 (racemic)
2	22	1	2	–	CCCC(=O)C1=C(C)NC(=O)NC1c1ccoc1 (racemic)
11	9	6	1	–	CCCC(=O)C1=C(C)NC(=O)NC1c1ccsc1 (racemic)
3	1	2	11	–	CCCOC(=O)C1=C(C)N(C)C(=O)NC1c1ccsc1 (racemic)
9	31	11	19	–	CCN(CC)C(=O)C1=C(C)NC(=O)NC1c1ccco1 (racemic)
6	12	15	37	–	CCN(CC)C(=O)C1=C(C)NC(=O)NC1c1ccoc1 (racemic)
1	1	2	3	–	CCNC(=O)C1=C(C)NC(=O)NC1c1ccco1 (racemic)
1	1	1	4	–	CCNC(=O)C1=C(C)NC(=O)NC1c1cccs1 (racemic)
2	2	1	1	–	CCNC(=O)C1=C(C)NC(=O)NC1c1ccoc1 (racemic)
13	26	24	22	–	COC(=O)C1=C(C)N(C)C(=O)NC1c1ccsc1 (racemic)
